Reference: ChEMBL document CHEMBL1157586 (Bioorg Med Chem, 2010)
pIC50: −log10 of the molar value. Calls of active or inactive are those of the source. No cut-off for these calls is given here.

Assays:
[1] = Inhibition of NIM by scintillation proximity assay
[2] = Inhibition of PDGFR by scintillation proximity assay
[3] = Inhibition of STK2 by scintillation proximity assay
[4] = Inhibition of SULU1 by scintillation proximity assay
[5] = system: HCT-116; experiment: Antiproliferative activity against human HCT116 cells after 72 hrs by SRB assay; assay type: functional, cell-based; details: HCT-116, 72 h
[6] = system: COLO 205; experiment: Antiproliferative activity against human COLO205 cells after 72 hrs by SRB assay; assay type: functional, cell-based; details: COLO 205, 72 h
[7] = Antiproliferative activity against human C-433 cells after 72 hrs by SRB assay; assay type: functional, cell-based; details: C-433, 72 h
[8] = system: DU-145; experiment: Antiproliferative activity against human DU145 cells after 72 hrs by SRB assay; assay type: functional, cell-based; details: DU-145, 72 h
[9] = system: A-375; experiment: Antiproliferative activity against human A375 cells after 72 hrs by SRB assay; assay type: functional, cell-based; details: A-375, 72 h
[10] = system: PC-3; experiment: Antiproliferative activity against human PC3 cells after 72 hrs by SRB assay; assay type: functional, cell-based; details: PC-3, 72 h
[11] = system: MCF7; experiment: Antiproliferative activity against human MCF7 cells after 72 hrs by SRB assay; assay type: functional, cell-based; details: MCF7, 72 h
[12] = system: BXPC-3; experiment: Antiproliferative activity against human BxPC3 cells after 72 hrs by SRB assay; assay type: functional, cell-based; details: BXPC-3, 72 h
[13] = system: A2780; experiment: Cell cycle arrest in human A2780 cells assessed as accumulation at G0/G1 phase at 3 uM after 24 hrs by FACS analysis; assay type: functional
Outline: (§1)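 A2780 cells (ECACC) seeded at 25000 cells/cm² in RPMI 1640, pH 7.4, with 10% FBS, 2 mM L-glutamine and penicillin–streptomycin, at 37 °C in 5% CO₂. After 24 h, treated for 24 h at 1 and 3 µM. Floating and trypsinised adherent cells pooled, PBS-washed, and DNA content analysed by flow cytometry.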

[14] = system: A2780; experiment: Cell cycle arrest in human A2780 cells assessed as accumulation at S phase at 3 uM after 24 hrs by FACS analysis; assay type: functional; outline: as §1
[15] = system: A2780; experiment: Cell cycle arrest in human A2780 cells assessed as accumulation at G2/M phase at 3 uM after 24 hrs by FACS analysis; assay type: functional; outline: as §1
[16] = system: A2780; experiment: Cell cycle arrest in human A2780 cells assessed as accumulation at sub-G1 phase at 3 uM after 24 hrs by FACS analysis; assay type: functional; outline: as §1
[17] = system: A2780; experiment: Cell cycle arrest in human A2780 cells assessed as accumulation at G0/G1 phase at 1 uM after 24 hrs by FACS analysis; assay type: functional; outline: as §1
[18] = system: A2780; experiment: Cell cycle arrest in human A2780 cells assessed as accumulation at S phase at 1 uM after 24 hrs by FACS analysis; assay type: functional; outline: as §1
[19] = system: A2780; experiment: Cell cycle arrest in human A2780 cells assessed as accumulation at G2/M phase at 1 uM after 24 hrs by FACS analysis; assay type: functional; outline: as §1
[20] = system: A2780; experiment: Inhibition of cellular DNA synthesis in human A2780 cells assessed as BrdU incorporation into nuclear DNA at 3 uM after 24 hrs by Hoechst 33342 staining-based microscopic analysis; assay type: functional; design: scale not given: the % may be the effect or the level left
Outline: (§2)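 A2780 human ovarian adenocarcinoma cells were seeded at 25000 cells/cm² in RPMI 1640 pH 7.4 with 10% FBS, 2 mM L-glutamine and penicillin–streptomycin. They were kept at 37 °C in 5% CO₂. After 24 h they were exposed to compound for 24 h. Floating and adherent cells were harvested with trypsin/EDTA, washed in PBS, and split for flow cytometry, immunoblot and BrdU incorporation.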

[21] = system: A2780; experiment: Inhibition of cellular DNA synthesis in human A2780 cells assessed as BrdU incorporation into nuclear DNA at 1 uM after 24 hrs by Hoechst 33342 staining-based microscopic analysis; assay type: functional; design: scale not given: the % may be the effect or the level left; outline: as §2
[22] = molecular target: T1, Cyclin-dependent kinase (Homo sapiens) (UniProt P06493+P11802+P24941+Q00535+Q00534+P50613+Q00526+Q00536+Q07002+P49336+Q00537+P21127+Q96Q40+Q9BWU1+O94921+P50750+Q15131+Q14004+Q8IZL9+Q9NYV4); experiment: Inhibition of CDK in human A2780 cells assessed as reduction of hyperphosphorylated form of retinoblastoma protein at 1 uM by immunohistochemistry; assay type: cell-based
[23] = molecular target: T1, Cyclin-dependent kinase (Homo sapiens); experiment: Inhibition of CDK in human A2780 cells assessed as reduction of hyperphosphorylated form of retinoblastoma protein at 3 uM by immunohistochemistry; assay type: cell-based
[24] = molecular target: T1, Cyclin-dependent kinase (Homo sapiens); experiment: Inhibition of CDK in human A2780 cells assessed as accumulation of hypophosphorylated form of retinoblastoma protein at 1 uM by immunohistochemistry; assay type: cell-based
[25] = molecular target: T1, Cyclin-dependent kinase (Homo sapiens); experiment: Inhibition of CDK in human A2780 cells assessed as accumulation of hypophosphorylated form of retinoblastoma protein at 3 uM by immunohistochemistry; assay type: cell-based
[26] = system: A2780; experiment: Antitumor activity against human A2780 cells xenografted in iv dosed BALB/c nu/nu mouse assessed as inhibition of tumor growth administered QD for 10 consecutive days measured every 3 days post last dose; assay type: functional, organism-based
Outline: (§3)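 Human tumor xenografts (A2780 ovarian, HCT-116 colon, BX-PC3 pancreatic) in mice. Compound dissolved in 5% dextrose and given iv once daily for 10 consecutive days; A2780 curves show dosing from day 8. Doses were 10, 20 and 30 mg/kg for A2780, and 10 and 20 mg/kg for HCT-116 and BX-PC3. Controls received vehicle. Tumor growth inhibition taken at end of treatment; body weight tracked.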

[27] = system: A2780; experiment: Antitumor activity against human A2780 cells xenografted in BALB/c nu/nu mouse assessed as inhibition of tumor growth at 30 mg/kg, iv QD for 10 consecutive days measured every 3 days post last dose; assay type: functional; outline: as §3
[28] = system: HCT-116; experiment: Antitumor activity against human HCT116 cells xenografted in BALB/c nu/nu mouse assessed as inhibition of tumor growth at 20 mg/kg, iv QD for 10 consecutive days measured every 3 days post last dose; assay type: functional; details: HCT-116, read-out: INH; outline: as §3
[29] = system: HCT-116; experiment: Antitumor activity against human HCT116 cells xenografted in iv dosed BALB/c nu/nu mouse assessed as inhibition of tumor growth administered QD for 10 consecutive days measured every 3 days post last dose; assay type: functional, organism-based; outline: as §3
[30] = system: BXPC-3; experiment: Antitumor activity against human BxPC3 cells xenografted in BALB/c nu/nu mouse assessed as inhibition of tumor growth at 20 mg/kg, iv QD for 10 consecutive days measured every 3 days post last dose; assay type: functional; outline: as §3
[31] = system: Mus musculus; experiment: Inhibition of CDK in human A2780 cells xenografted in iv dosed BALB/c nu/nu mouse assessed as reduction of hyperphosphorylated form of retinoblastoma protein at 30 mg/kg, iv for 5 days by immunohistochemistry; assay type: functional, organism-based; design: dose 30 mg/kg
Outline: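 Mice bearing A2780 xenografts given 30 mg/kg iv for 5 days; vehicle controls. Tumors analysed by immunohistochemistry for BrdU and phospho-pRb positive cells. For BrdU, sections were denatured and pretreated with 4 N HCl and proteinase K, then stained with the Dako ARK kit and counterstained with hematoxylin. Automated quantitative image analysis done by two observers.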

[32] = Inhibition of CK2 by scintillation proximity assay
[33] = system: A2780; experiment: Antiproliferative activity against human A2780 cells after 72 hrs by CellTiter-Glo luminescence assay; details: A2780, 72 h
[34] = system: A2780; experiment: Antitumor activity against human A2780 cells xenografted in iv dosed BALB/c nu/nu mouse assessed as reduction of BrdU incorporation into cellular DNA at 30 mg/kg, iv for 5 days by immunohistochemistry

With `CC(C)CC(=O)Nc1n[nH]c2c1CN(C(=O)C1CCN(C)CC1)C2(C)C` [PHA-793887] the pIC50 [1] was < 5.00, the pIC50 [2] was < 5.00 and the pIC50 [3] was < 5.00. The pIC50 [4] was < 5.00, the pIC50 [5] was 6.79 and the pIC50 [6] was 6.73. The pIC50 [7] was 6.55, the pIC50 [8] was 6.52 and the pIC50 [9] was 6.40. The pIC50 [10] was 6.22, the pIC50 [11] was 5.89 and the pIC50 [12] was 5.46. For the same compound, the Activity [13] was -11%, the Activity [14] was -48% and the Activity [15] was 263%. For the same compound, the Activity [16] was 26.2%, the Activity [17] was 25% and the Activity [18] was -76%. The Activity [19] was 62%, the Activity [20] was -100% and the Activity [21] was -85%. The Activity [22] was “Active”, the Activity [23] was “Active” and the Activity [24] was “Active”. The Activity [25] was “Active”, the Activity [26] was “Dose-dependent effect” and the inhibition in vivo at 30 mg/kg [27] was 76%. The inhibition in vivo at 20 mg/kg [28] was 81%, the Activity [29] was “Dose-dependent effect” and the inhibition in vivo at 20 mg/kg [30] was 84%. For the same compound, the Activity [31] was “Active”, the pIC50 [32] was < 5.00 and the pIC50 [33] was 7.05. The Activity [34] was “Active”.
